Fibroblast inh – antiproliferative effect on LL 47 fibroblasts – human, LL 47 cells, CellTiter-Glo luminescence, primary screen; AID 719, 2007; LL 47 human lung fibroblast viability, ATP luminescence; hits give low values; viability, % at 10 µM; actives 1.1% (n = 85,000);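 active means viability at or below 50% in the single dose screen; inactive means viability above 50%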;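 further: compound exposure lasted 72 h before the ATP readout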
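Signal: luminescent ATP detection, CellTiter-Glo; assay system: LL 47 human lung fibroblasts; input: 1,150 cells/well; incubation: overnight cell rest, 72 h compound treatment at 37 °C; measure: % viability versus median cells-only luminescence; medium: IMEM growth medium with 15% fetal bovine serum; dosing: compound addition at 0.1% DMSO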
bCat KO growth – primary screen for growth suppressors in beta-catenin knockout HCT116 cells (colon tumor, human) | actives 1.5% (n = 140,000) | HCT116 beta-catenin knockout viability, CellTiter-Glo, 60 h; hits give low values | viability, % at 10 µM;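 active means viability at or under a set limit, the compound median less 4 SD, cut at about 6% in these data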
HUVEC inhibit – inhibitors of HUVEC proliferation, primary screen, cell-based, 384-well. CellTiter-Glo luminescence, 72 h; hits give low values. actives 1.1% (n = 86,000). AID 648, 2007. viability, % at 10 µM (by protocol);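 active means viability at or below 30%; inactive means viability above 30%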
HCT116 PTEN-null – growth suppression of PTEN-null HCT116, primary screen, cell-based, CellTiter-Glo | HCT116 PTEN-null viability, 60 h; hits give low values | viability, % at 10 µM | actives 1.2% (n = 140,000) | AID 827, 2007;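 active means viability at or below a set limit, 4 SD under the median of all tested compounds, cut at about 3.7% in these data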;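 further: PTEN knockout HCT116 line with beta catenin targeted HCT116 as companion control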
H69AR growth 86K – proliferation blockers of H69AR lung cancer cells, primary screen, cell-based, human, 86K library; viability, % at 10 µM; H69AR lung tumor viability, ATP luminescence, 72 h; hits give low values; actives 6% (n = 85,000);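 active means viability at or below 40%; inactive means viability above 40%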;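 further: multidrug resistant small cell line overexpressing MRP-1 efflux transporter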
Of the large screens only hits and unclear results are named; the others gave an inactive call. This excerpt belongs to a sample that is enriched for hits.

O=C(NNC(=O)c1ccco1)c1ccccc1	none (no result: Fibroblast inh, HUVEC inhibit, H69AR growth 86K)
COc1cccc(-c2nc(-c3ccccc3)no2)c1	none
Cc1cc(N2CCN(c3ccccc3)CC2)nc(-n2nc(C)cc2C)n1	H69AR growth 86K 9.3
CCOc1ccc(-c2nnc(SCC(=O)Nc3ccc4c(c3)c3ccccc3n4CC)n2N)cc1	bCat KO growth 3.9 (no result: Fibroblast inh, HUVEC inhibit, H69AR growth 86K)
O=C(Nc1ccccn1)c1c(O)c2cccc3c2n(c1=O)CCC3	H69AR growth 86K 35
Cc1[nH]nc(N=CC2=C(O)CC(C)(C)CC2=O)c1-c1ccc(Cl)cc1	H69AR growth 86K 31
Cc1ccc2nc(NC(=O)c3ccc(S(=O)(=O)N4CCCc5ccccc54)cc3)sc2c1	none (no result: Fibroblast inh, HUVEC inhibit, H69AR growth 86K)
COc1ccc(-c2noc(C)c2-c2ccc3ccccc3n2)c(O)c1	H69AR growth 86K 26
COc1ccc(C2NC(=S)NC3=C2CCc2cc(OC)ccc23)cc1 (centres undefined)	none (no result: Fibroblast inh, HUVEC inhibit, H69AR growth 86K)
Cc1c(Cl)ccc2c1NC(=O)[C@]21N[C@@H](Cc2ccccc2)[C@H]2C(=O)N(c3ccc(F)cc3)C(=O)[C@H]21	H69AR growth 86K 19
COC(=O)c1cn(NC(=O)c2cc(OC)c(OC)c(OC)c2)c(=O)c2ccccc12	Fibroblast inh 49, HUVEC inhibit 20, H69AR growth 86K 19
C=CCc1c(C)c(C#N)c2nc3ccccc3n2c1NCCN(C)C	H69AR growth 86K 33.0
CCCC(=O)NC(c1cccs1)c1cc([N+](=O)[O-])c2cccnc2c1O (centres undefined)	bCat KO growth 5.5 (no result: Fibroblast inh, HUVEC inhibit, H69AR growth 86K)
CCOC(=O)CN(Cc1sccc1C)C(=O)Nc1ccc(OC)cc1OC	none (no result: Fibroblast inh, HUVEC inhibit, H69AR growth 86K)
Cc1ccc(S(=O)(=O)Cc2ccc(C(=O)N3CCN(c4ccc(F)cc4)CC3)o2)cc1	H69AR growth 86K 19.8
CCCCN1C(=O)C(O)(CC(=O)c2ccccc2OC)c2ccccc21 (centres undefined)	none
Cc1cnc(C(=O)Nc2ccc(N3CCN(C(=O)OC(C)(C)C)CC3)cc2)cn1	H69AR growth 86K 28.2
CCOC(=O)Cc1cc(=O)n2[nH]c(-c3ccccc3)cc2n1	none
CCNS(=O)(=O)c1cc(OC)ccc1OC	none
CC1=C(C(=O)Nc2ccccc2)C(c2ccncc2)C(C#N)=C(SCC(=O)Nc2ccccc2)N1 (centres undefined)	H69AR growth 86K 11
CCN(CC)S(=O)(=O)c1ccc(OC)c(NC(=O)CSc2cc(C)ccc2C)c1	none (no result: Fibroblast inh, HUVEC inhibit, H69AR growth 86K)
COCCNC(=S)N/N=C/c1ccc(OCc2ccc(C(=O)OC)cc2)cc1	none (no result: Fibroblast inh, HUVEC inhibit, H69AR growth 86K)
CCOc1ccc(-c2nnc3sc(-c4ccccc4OC)nn23)cc1	none (no result: bCat KO growth, HCT116 PTEN-null)
CCOC(=O)N1CCN(C(=O)CN(Cc2ccc(Cl)cc2)S(=O)(=O)c2ccc(C)cc2)CC1	none
CC(C)(C)NC(=O)c1cccc(NC(=O)c2ccc(NC(=O)c3ccco3)cc2)c1	H69AR growth 86K 33
CC(C)NC(=O)COC(=O)c1ccc(Oc2ccccc2)cc1	none (no result: Fibroblast inh, HUVEC inhibit, H69AR growth 86K)
CCOC(=O)c1nnc(-c2ccc(C)cc2)nc1Sc1cccc(Cl)c1	H69AR growth 86K 33
O=C(Nc1ccccc1)Nc1ccc(S(=O)(=O)N2CCCCC2)cc1	H69AR growth 86K 13
Oc1ccc(-c2nnc(SCC3CCCCC3)o2)cc1	H69AR growth 86K 34.6
Cc1cc(C)c(C)c(OCCCN(C)C)c1	none (no result: Fibroblast inh, HUVEC inhibit, H69AR growth 86K)
Cc1cccc(S(=O)(=O)NCCC(=O)OCC(=O)Nc2ccc(C#N)cc2)c1	none (no result: Fibroblast inh, HUVEC inhibit, H69AR growth 86K)
Cn1cc(/C=N/n2cnc3sc4c(c3c2=O)CCCC4)c2ccccc21	H69AR growth 86K 26
CC(=O)/C(=N\Nc1ccc(C)cc1)Sc1nncn1C	none (no result: Fibroblast inh, HUVEC inhibit, H69AR growth 86K)
Cc1ccc(O)c(-c2cc(C(F)(F)C(F)F)[nH]n2)c1	none
CCOC(=O)C1=C(N)n2c(s/c(=C\c3ccco3)c2=O)=C(C(=O)OC(C)C)C1c1ccco1 (centres undefined)	none (no result: Fibroblast inh, HUVEC inhibit, H69AR growth 86K)
Cc1ccccc1COC[C@H](CC(C)C)N1CCN(C(=O)c2cccc(C(F)(F)F)c2)CCC1=O	none (no result: Fibroblast inh, HUVEC inhibit, H69AR growth 86K)
Cc1ccc(-c2nnn(CC(=O)Nc3ccc(S(=O)(=O)N4CCC(C)CC4)cc3)n2)cc1	H69AR growth 86K 21.4
CCOc1cc(/C=N/O)cc(Br)c1OCC	none
Cc1[nH]c2ccccc2c1/C=N/Nc1nc(Nc2ccc(F)cc2)nc(N2CCOCC2)n1	bCat KO growth 5.8, HCT116 PTEN-null 3.6 (no result: Fibroblast inh, HUVEC inhibit, H69AR growth 86K)
COc1ccccc1NC(=O)CSc1nnc(COc2ccc(Cl)cc2)n1Cc1ccco1	none
Cc1ccc(S(=O)(=O)Oc2ccc(/C=C(/NC(=O)c3ccccc3)C(=O)Nc3ccccc3)cc2)cc1	H69AR growth 86K 32
COc1cccc(NC(=O)c2ccc(CN3CCOCC3)cc2)c1	none
CCOC(=O)N/N=C/c1c(F)c(F)c(F)c(F)c1F	none (no result: Fibroblast inh, HUVEC inhibit, H69AR growth 86K)
COC(=O)c1ccccc1NC(=O)c1cc(-c2cccc(OC)c2)on1	none (no result: bCat KO growth, HCT116 PTEN-null)
COCCn1nnnc1C(C(C)C)N(Cc1ccccc1)Cc1cc2cc(OC)ccc2[nH]c1=O (centres undefined)	H69AR growth 86K 4.8
Cc1ccc(-c2nn3c(C)nnc3s2)cc1NCc1c(F)cccc1Cl	H69AR growth 86K 28.4
CCOC(=O)Cn1c(-c2ccccc2)nc2ccccc2c1=O	none (no result: Fibroblast inh, HUVEC inhibit, H69AR growth 86K)
O=[N+]([O-])c1ccc(Sc2nccn2Cc2ccccc2)c([N+](=O)[O-])c1	bCat KO growth 4.8 (no result: Fibroblast inh, HUVEC inhibit, H69AR growth 86K)
O=C(Cn1c(=O)n(CCCC(=O)NC2CCCC2)c(=O)c2ccccc21)NCCC1=CCCCC1	Fibroblast inh 49, bCat KO growth 5.3, HCT116 PTEN-null 2.8, H69AR growth 86K 29
COc1ccccc1-c1c(-c2ccc(OCC(=O)NN)cc2O)n[nH]c1C(F)(F)F	none (no result: Fibroblast inh, HUVEC inhibit, H69AR growth 86K)
CCN(CC)S(=O)(=O)c1cc([N+](=O)[O-])ccc1NNC(=O)Nc1ccc(Cl)c(Cl)c1	Fibroblast inh 43, bCat KO growth 1.4, HCT116 PTEN-null 1.0, H69AR growth 86K 2.9
Cc1ccc(-c2nn(CC(=O)NCc3cc(-c4nn(C)c(=O)c5ccccc45)ccc3C)c(=O)c3ccccc23)cc1	Fibroblast inh 4.9, HUVEC inhibit 4.1, H69AR growth 86K 2.1
COc1ccc(-n2nc(C(=O)c3cccs3)cc(-c3nc4ccccc4[nH]3)c2=N)cc1	HUVEC inhibit 29, H69AR growth 86K 1.4
O=C(Oc1ccc(Cl)c2cccnc12)N1CCOCC1	none (no result: Fibroblast inh, HUVEC inhibit, H69AR growth 86K)
COc1ccccc1N1CCN(CCCNC(=O)Nc2ccccc2C)CC1	none
CC(C)(C)c1ccc(C(=O)Nc2ccc(NC(=O)c3ccco3)cc2)cc1	Fibroblast inh 28, H69AR growth 86K 33
Cn1c2ccccc2c(=O)c2c(=O)n(C3CCCCC3)c(-c3cccs3)nc21	Fibroblast inh 40.6, H69AR growth 86K 34.2
O=C(Nc1cccc(C(F)(F)F)c1)c1ccc2nc(-c3ccco3)c(-c3ccco3)nc2c1	H69AR growth 86K 31.8
CCOC(=O)c1[nH]c2ccc(OC)cc2c1NC(=O)c1ccc2c(c1)OCO2	none
C#CCn1c(=NC(=O)c2ccc(Br)s2)sc2cc(NC(C)=O)ccc21	none (no result: Fibroblast inh, HUVEC inhibit, H69AR growth 86K)
Cc1cc(C)cc(Nc2cc(=O)n(C3CCCCC3)c(=O)[nH]2)c1	H69AR growth 86K 39
COCCN1C(=O)C(CC(=O)Nc2ccc(C(C)=O)cc2)SC1=Nc1ccccc1 (centres undefined)	none (no result: Fibroblast inh, HUVEC inhibit, H69AR growth 86K)
CCC(C)(C)c1ccc2c(c1)C(=O)c1ccccc1C2=O	none (no result: Fibroblast inh, HUVEC inhibit, H69AR growth 86K)
CC1CN(c2nc(-c3ccc(Br)cc3)nnc2-c2ccccc2)CC(C)N1 (centres undefined)	bCat KO growth 0.9, HCT116 PTEN-null 1.0 (no result: Fibroblast inh, HUVEC inhibit, H69AR growth 86K)

High-throughput results deposited in PubChem BioAssay by SRMLSC.
